IC50 and ED50 data for 14 compounds are collected here from ChEMBL document CHEMBL1133745, “Indeno[1,2-b]pyrazin-2,3-diones: a new class of antagonists at the glycine site of the NMDA receptor with potent in vivo activity” (J Med Chem, 2000).

The target in assay [1] is Glutamate receptor ionotropic, AMPA (Rattus norvegicus, UniProt P19490+P19491+P19492+P19493). Kind of assay: Displacement of [3H]-AMPA from Ionotropic glutamate receptor AMPA of rat cortical membranes. The format is cell membranes, Membrane. On the technique in general: Loss of bound radioactivity is the signal in a displacement assay; it reports binding, not function.

Assay [2] has as its system Mus musculus. Kind of assay: Compound was tested in vivo (intra peritoneally) in the mouse maximal electroshock convulsion test. The format is functional. In outline:
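CD1 mice (Charles River); tonic convulsions induced by maximal electroshock. Most compounds tested in a single run; test variability estimated at about 12%.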
A general note: Protection in the maximal electroshock model is a classic sign of anticonvulsant action.

Assay [3] relates to Mus musculus. Kind of assay: Compound was tested in vivo (intra peritoneally) with probenecid in the mouse maximal electroshock convulsion test. The format is functional. The procedure, abridged:
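Maximal electroshock in CD1 mice, scoring tonic convulsions. Animals were pretreated with probenecid 200 mg/kg ip, and the compound was given ip 30 min before shock. ED50 in mg/kg ip.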

A further assay addresses Glutamate NMDA receptor. In words: Displacement of [3H]dichlorokynurenate ([3H]-DCKA) from N-methyl-D-aspartate glutamate receptor 1 in rat cortical membranes. Format: cell membranes, Membrane.
Assay [4] has as its system Mus musculus. In words: Compound was tested in vivo (intravenously) activity in the mouse maximal electroshock convulsion test. The format is functional. The conditions noted are these: iv.
Assay [5] concerns Mus musculus. Kind of assay: Compound was tested in vivo (intraperitoneally) with probenecid in the mouse maximal electroshock convulsion test.

By IC50 is commonly meant the concentration needed to halve the response being measured. Lower therefore signals greater potency. Usually ED50 stands for the midpoint of the dose-response relation.

`CC1(CC(=O)O)c2ccccc2-c2nc(O)c(O)nc21` (stereo not drawn): the half-maximal inhibitory concentration (IC50) in assay [1] was determined as 4600 nM; on Glutamate NMDA receptor, 21 nM. Besides, the 50% effective dose (ED50) in the assay with Mus musculus [2] (Mus musculus, read-out: ED50) turned out to be 65 mg/kg; with Mus musculus [3], 2.7 mg/kg.
As for `CC1(CC(=O)O)c2nc(O)c(O)nc2-c2cccc(Cl)c21` (stereo not drawn), the IC50 was found to be 423 nM in assay [1] and 79 nM on Glutamate NMDA receptor. The median effective dose (ED50) in the assay with Mus musculus [2] (Mus musculus, read-out: ED50) came out at 80 mg/kg.
Take `CC1(CC(=O)O)c2ccc(F)cc2-c2nc(O)c(O)nc21` (stereo not drawn): the IC50 in assay [1] was 1280 nM; at Glutamate NMDA receptor it was 15 nM. Besides, the ED50 with Mus musculus [2] (Mus musculus, read-out: ED50) was > 80 mg/kg.
As for `CC1(CC(=O)O)c2ccc(OC(F)(F)F)cc2-c2nc(O)c(O)nc21` (stereo not drawn), the IC50 is > 10000 nM in assay [1] and 4300 nM on Glutamate NMDA receptor.
On the same counts, the results for `O=C(O)C1Nc2cc(Cl)cc(Cl)c2S(=O)(=O)N1Cc1cccc(Br)c1` (stereo not drawn) are > 10000 nM and 8.3 nM.
On to `CCCC1(CC(=O)O)c2ccc(Cl)cc2-c2nc(O)c(O)nc21` (stereo not drawn), for which the results for the IC50 (in assay [1]; on Glutamate NMDA receptor) were 7000 nM and 21 nM, respectively. The median effective dose (ED50) in the assay on Mus musculus [2] (Mus musculus, read-out: ED50) is 1.8 mg/kg.
On the same counts, the results for `Cc1ccc2c(c1)-c1nc(O)c(O)nc1C2(C)CC(=O)O` (stereo not drawn) are 4500 nM, 12 nM and 23 mg/kg.
With `CC1(CC(=O)O)c2cc(Cl)c(Cl)cc2-c2nc(O)c(O)nc21` (stereo not drawn), the IC50 worked out at 1800 nM in assay [1] and 140 nM on Glutamate NMDA receptor. For the same compound, the 50% effective dose (ED50) in the assay with Mus musculus [2] (Mus musculus, read-out: ED50) was > 80 mg/kg.
On the same counts, the results for `CC1(CC(=O)O)c2ccc(Cl)c(Cl)c2-c2nc(O)c(O)nc21` (stereo not drawn) are > 10000 nM, 2550 nM and > 80 mg/kg.
On the same counts, the results for `CC1(CC(=O)O)c2nc(O)c(O)nc2-c2cc(Cl)cc(Cl)c21` (stereo not drawn) are 187 nM, 24 nM and > 80 mg/kg.
For `CC1(CC(=O)O)c2ccc(Cl)cc2-c2nc(O)c(O)nc21` (single isomer, unassigned; (+)), the results for the IC50 (in assay [1]; on Glutamate NMDA receptor) were 1000 nM and 44 nM, respectively. Besides, in the assay on Mus musculus [2], the ED50 is >80 mg/kg.
Turning to `CC1(CC(=O)O)c2ccc(Cl)cc2-c2nc(O)c(O)nc21` (single isomer, unassigned; (-)), the IC50 was determined as 10000 nM in assay [1] and 5 nM on Glutamate NMDA receptor. The ED50 was determined as 4.5 mg/kg in the assay on Mus musculus [2] and 2 mg/kg in the assay with Mus musculus [4].
On to `CC1(CC(=O)O)c2ccc(Cl)cc2-c2nc(O)c(O)nc21` (stereo in doubt; 10i), for which the 50% inhibitory concentration (IC50) was determined as 2100 nM in assay [1] and 28 nM on Glutamate NMDA receptor. The ED50 is 6.8 mg/kg with Mus musculus [2] and 1.8 mg/kg in the assay with Mus musculus [5].
Regarding `O=c1[nH]c2cc(Cl)c(Cl)c([N+](=O)[O-])c2[nH]c1=O` [LICOSTINEL], the concentration for half-maximal inhibition (IC50) in assay [1] is 766 nM; on Glutamate NMDA receptor, 4 nM. For the same compound, in the assay with Mus musculus [2] (Mus musculus, read-out: ED50), the ED50 is 22.5 mg/kg.
